The source made the active and inactive calls. The rule behind the calls is not given here.

Assay [1] addresses T1, Androgen receptor (Rattus norvegicus) (UniProt P15207).
T1 sequence (whole entry): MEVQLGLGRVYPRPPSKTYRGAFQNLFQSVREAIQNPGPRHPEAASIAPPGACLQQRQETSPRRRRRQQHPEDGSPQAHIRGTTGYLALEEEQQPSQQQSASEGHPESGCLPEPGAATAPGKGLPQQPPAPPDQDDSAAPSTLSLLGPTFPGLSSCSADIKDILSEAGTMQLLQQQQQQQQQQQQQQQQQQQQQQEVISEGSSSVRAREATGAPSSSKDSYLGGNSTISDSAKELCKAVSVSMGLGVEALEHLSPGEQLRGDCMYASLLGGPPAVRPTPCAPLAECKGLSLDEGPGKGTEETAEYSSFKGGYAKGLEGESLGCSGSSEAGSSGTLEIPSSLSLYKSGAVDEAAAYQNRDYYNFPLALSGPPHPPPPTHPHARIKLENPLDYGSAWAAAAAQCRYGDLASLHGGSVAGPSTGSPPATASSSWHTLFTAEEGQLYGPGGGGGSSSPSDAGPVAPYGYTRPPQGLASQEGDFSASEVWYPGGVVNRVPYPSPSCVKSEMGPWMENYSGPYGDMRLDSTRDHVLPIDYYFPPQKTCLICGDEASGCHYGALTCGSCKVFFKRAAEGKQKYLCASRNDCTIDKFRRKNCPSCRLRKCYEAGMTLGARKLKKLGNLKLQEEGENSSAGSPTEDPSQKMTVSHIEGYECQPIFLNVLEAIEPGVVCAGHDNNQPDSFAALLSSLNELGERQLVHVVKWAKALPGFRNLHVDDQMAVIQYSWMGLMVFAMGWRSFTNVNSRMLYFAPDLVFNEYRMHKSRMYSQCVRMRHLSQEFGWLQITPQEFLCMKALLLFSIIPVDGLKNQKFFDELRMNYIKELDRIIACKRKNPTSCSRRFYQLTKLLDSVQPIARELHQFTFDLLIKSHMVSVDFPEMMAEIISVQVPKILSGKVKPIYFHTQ
The conditions noted are these: Prostate gland.

Assay [2] is filed under the species Rattus norvegicus. The assay is described as follows: Antiandrogenic activity as the dose required to inhibit testosterone propionate-induced rat ventral prostate weight gain in castrated immature rat by 50%. It is filed as functional, Prostate gland. The method in brief:
(§1)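 Weanling male Sprague-Dawley rats castrated; dosing began 1 week later, grouped by body weight. […] Rats weighed and killed the next day; ventral prostate removed, blotted, weighed. ED50 read graphically as dose halving TP-stimulated prostate weight gain.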

Assay [3] has as its target T1, Androgen receptor (Rattus norvegicus). Kind of assay: Anti-androgenic activity, inhibition of testosterone propionate induced rat ventral prostate (castrated immature rat) weight gain. It is filed as functional. The conditions noted are these: Prostate gland. The method in brief:
as §1

Where [4] appears, read: Rattus norvegicus, Prostate gland, read-out: ED50.

On to `C#C[C@]1(O)CC[C@H]2[C@@H]3CC[C@H]4Cc5nn(S(C)(=O)=O)cc5C[C@]4(C)[C@H]3CC[C@@]21C` (stereo in doubt; 28), for which the Increase result in assay [1] is “inactive”.
Compound `C#C[C@]1(O)CC[C@H]2[C@@H]3CC[C@H]4Cc5nn(S(C)(=O)=O)cc5C[C@]4(C)[C@H]3CC[C@@]21C` (stereo in doubt; 1) [ZANOTERONE] came in with an ED50 in assay [2] of 15 mg/kg.
As for `C#C[C@]1(O)CCC2C3CC[C@H]4Cc5nn(S(=O)(=O)CC)cc5C[C@]4(C)C3CC[C@@]21C` (stereo partly specified), in assay [2] (setting [4]), the median effective dose (ED50) worked out at 100 mg/kg.
Same read-out and setting: as for `C#C[C@]1(O)CCC2C3CC[C@H]4Cc5nn(S(=O)(=O)C(C)C)cc5C[C@]4(C)C3CC[C@@]21C` (stereo partly specified), the figure is above 100 mg/kg.
In the case of `C#C[C@]1(O)CCC2C3CC[C@H]4Cc5c(c[nH][n+]5S(C)(=O)=O)C[C@]4(C)C3CC[C@@]21C` (stereo partly specified), the ED50 in assay [2] (setting [4]) was above 100 mg/kg. Also, the Increase result in assay [1] is “inactive”.
Take `CC[C@]1(O)CCC2C3CC[C@H]4Cc5nn(S(C)(=O)=O)cc5C[C@]4(C)C3CC[C@@]21C` (stereo partly specified): in assay [2] (setting [4]), the ED50 amounted to 41 mg/kg. Further, the Increase result in assay [1] was “inactive”.
For `C#C[C@]1(O)CCC2C3CC[C@H]4Cc5nn(S(=O)(=O)CCCC)cc5C[C@]4(C)C3CC[C@@]21C` (stereo partly specified), the 50% effective dose (ED50) in assay [2] (setting [4]) is above 100 mg/kg.
Consider `C[C@]1(O)CCC2C3CC[C@H]4Cc5nn(S(C)(=O)=O)cc5C[C@]4(C)C3CC[C@@]21C` (stereo partly specified), for which, in assay [2] (setting [4]), the median effective dose (ED50) came out at 10 mg/kg. Moreover, in assay [1], the Increase entry is “inactive”.
`C#C[C@]1(O)CC[C@H]2[C@@H]3CC[C@H]4Cc5nn(S(C)(=O)=O)cc5C[C@]4(C)[C@H]3CC[C@@]21C` (stereo in doubt; 28) [ZANOTERONE] yielded an ED50 in assay [2] of 40 mg/kg.
`CC(C)C(=O)Nc1ccc([N+](=O)[O-])c(C(F)(F)F)c1` [FLUTAMIDE]: in assay [2] (setting [4]), the ED50 stood at 5 mg/kg.
For the compound `C[C@]12CCC3C(CC[C@H]4Cc5nn(S(C)(=O)=O)cc5C[C@]34C)C1CCC2=O` (stereo partly specified), the ED50 in assay [2] (setting [4]) came to 100 mg/kg. Further, in assay [1], the Increase result is “inactive”.
For `C#C[C@]1(O)CC[C@H]2[C@@H]3CC[C@H]4Cc5nn(S(C)(=O)=O)cc5C[C@]4(C)[C@H]3CC[C@@]21C` (stereo in doubt; 1), the Increase entry in assay [1] is “inactive”.
On to `C#C[C@]1(O)CCC2C3CCC4=C(C)c5nn(S(C)(=O)=O)cc5C[C@]4(C)C3CC[C@@]21C` (stereo partly specified), for which, in assay [2] (setting [4]), the ED50 was 14 mg/kg. Further, in assay [1], the Increase entry was “inactive”.
For `C[C@]12Cc3cn(S(C)(=O)=O)nc3C=C1CCC1C2CC[C@@]2(C)C1CC[C@@H]2O` (stereo partly specified), the ED50 in assay [2] (setting [4]) is above 100 mg/kg.
For `CC(=O)[C@@]1(O)CC[C@H]2[C@@H]3C=C(Cl)C4=CC(=O)[C@@H]5C[C@@H]5[C@]4(C)[C@H]3CC[C@@]21C` [CYPROTERONE], the ED50 in assay [2] (setting [4]) was determined as 87 mg/kg.
The same measure, in the same setting: as for `C#C[C@]1(O)CCC2C3CCC4=C(Cl)c5nn(S(C)(=O)=O)cc5C[C@]4(C)C3CC[C@@]21C` (stereo partly specified), the figure is above 100 mg/kg; as for `C#C[C@]1(O)CCC2C3CC[C@H]4Cc5nn(S(=O)(=O)CCC)cc5C[C@]4(C)C3CC[C@@]21C` (stereo partly specified), below 100 mg/kg.
As for `C#C[C@]1(O)CCC2C3CCC4=Cc5nn(S(C)(=O)=O)cc5C[C@]4(C)C3CC[C@@]21C` (stereo partly specified), the median effective dose (ED50) in assay [2] (setting [4]) was below 100 mg/kg. In assay [1], the Increase result is “inactive”.
The corresponding values for `C[C@]12Cc3cn(S(C)(=O)=O)nc3C=C1CCC1C2CC[C@@]2(C)C1CC[C@]2(C)O` (stereo partly specified) are 16 mg/kg and “inactive”.
On to `C[C@]12CCC3C(CC[C@H]4Cc5nn(S(C)(=O)=O)cc5C[C@]34C)C1CC[C@@H]2O` (stereo partly specified), for which the ED50 in assay [2] (setting [4]) is above 100 mg/kg.
For the compound `C#C[C@]1(O)CCC2C3CC[C@H]4Cc5n[nH]cc5C[C@]4(C)C3CC[C@@]21C` (stereo partly specified), the ED50 in assay [2] (setting [4]) amounted to 50 mg/kg.
As for `CC1=C2CCC3C(CC[C@@]4(C)C3CC[C@]4(C)O)[C@@]2(C)Cc2cn(S(C)(=O)=O)nc21` (stereo partly specified), the ED50 in assay [2] (setting [4]) was determined as 3 mg/kg. Further, the Increase entry in assay [1] was “inactive”.
Take `CC(=O)O[C@]1(C(C)=O)CC[C@H]2[C@@H]3C=C(Cl)C4=CC(=O)[C@@H]5C[C@@H]5[C@]4(C)[C@H]3CC[C@@]21C` [CYPROTERONE ACETATE]: in assay [2] (setting [4]), the median effective dose (ED50) is 18 mg/kg.
As to `CC(C)(O)C(=O)Nc1ccc([N+](=O)[O-])c(C(F)(F)F)c1` [HYDROXYFLUTAMIDE], the ED50 in assay [2] (setting [4]) stood at 4 mg/kg. For the same compound, in assay [1], the Increase entry is “inactive”.
In the case of `C=C[C@]1(O)CCC2C3CC[C@H]4Cc5nn(S(C)(=O)=O)cc5C[C@]4(C)C3CC[C@@]21C` (stereo partly specified), in assay [3], the 50% effect level (ED50) was put at a dose of 33 mg/kg. The Increase result in assay [1] is “inactive”.
Consider `CC(O)(CS(=O)(=O)c1ccc(F)cc1)C(=O)Nc1ccc(C#N)c(C(F)(F)F)c1` (stereo unspecified) [BICALUTAMIDE], for which the ED50 in assay [2] (setting [4]) amounted to 4 mg/kg.

The ED50 is the midpoint of the dose-response relation.

The values above are taken from ChEMBL document CHEMBL1124863, “Antiandrogenic steroidal sulfonylpyrazoles” (1990).
